Source: ChEMBL document CHEMBL1268931, “Tailored α-methylene-γ-butyrolactones and their effects on growth suppression in pancreatic carcinoma cells” (Bioorg Med Chem Lett, 2010)

Assays:
MIA PaCa-2 [1] = experiment: Cytotoxicity against human MIAPaCa2 cells assessed as cell growth at 1 uM after 72 hrs by MTT assay relative to untreated control; assay type: functional; settings: MIA PaCa-2, 72 h, read-out: Activity
How it was run: (§1)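 After 72 h of exposure, growth was read with MTS (CellTiter 96 AQueous One) colorimetric reagent as percent of control-treated cells (100%). Mean of at least two independent experiments run in triplicate.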

BXPC-3 [2] = experiment: Cytotoxicity against human BxPC3 cells assessed as cell growth at 1 uM after 72 hrs by MTT assay relative to untreated control; assay type: functional; settings: BXPC-3, 72 h, read-out: Activity; how it was run: as §1
BXPC-3 [3] = experiment: Cytotoxicity against human BxPC3 cells assessed as cell growth at 10 uM after 72 hrs by MTT assay relative to untreated control; assay type: functional; settings: BXPC-3, 72 h, read-out: Activity; how it was run: as §1
PANC-1 [4] = experiment: Cytotoxicity against human PANC1 cells assessed as cell growth at 10 uM after 72 hrs by MTT assay relative to untreated control; assay type: functional; settings: PANC-1, 72 h, read-out: Activity; how it was run: as §1
PANC-1 [5] = experiment: Cytotoxicity against human PANC1 cells assessed as cell growth at 1 uM after 72 hrs by MTT assay relative to untreated control; assay type: functional; settings: PANC-1, 72 h, read-out: Activity; how it was run: as §1
MIA PaCa-2 [6] = experiment: Cytotoxicity against human MIAPaCa2 cells assessed as cell growth at 10 uM after 72 hrs by MTT assay relative to untreated control; assay type: functional; settings: MIA PaCa-2, 72 h, read-out: Activity; how it was run: as §1
[7] = Toxicity against human normal Hematopoietic Progenitor Cells isolated from human cord blood at 1 uM after 18 hrs by MTT assay relative to untreated control

Compound	growth at 1 µM (MIA PaCa-2 [1]) [%]	growth at 1 µM (BXPC-3 [2]) [%]	growth at 10 µM (BXPC-3 [3]) [%]	growth at 10 µM (PANC-1 [4]) [%]	growth at 1 µM (PANC-1 [5]) [%]	growth at 10 µM (MIA PaCa-2 [6]) [%]	Activity [7]
C=C1C(=O)O[C@H](c2ccccc2)[C@H]1c1ccccc1 (relative stereo)	30	86	1	1	116	1	Non-toxic
C=C1C(=O)O[C@H](c2ccc(C)cc2)[C@H]1c1ccccc1 (relative stereo)	26	67	0	0	105	2	Non-toxic
C=C1C(=O)O[C@@H](c2ccccc2)[C@H]1C (relative stereo)	114	98	41	62	143	14	–
C=C1C(=O)O[C@H](c2ccc(C(F)(F)F)cc2)[C@H]1c1ccccc1 (relative stereo)	142	138	13	33	152	5	–
C=C1CC(c2ccccc2)OC1=O (stereo not given)	–	–	136	135	–	106	–
C=C1C(=O)OCC1c1ccccc1 (stereo not given)	–	–	40	31	–	14	–
C=C1C(=O)O[C@H](c2ccc3ccccc3c2)[C@H]1C (relative stereo)	74	113	27	22	139	4	–
C/C=C1\C(=O)O[C@@H](c2ccc([N+](=O)[O-])cc2)[C@H]1C (relative stereo)	–	–	117	106	–	110	–
C=C1C(=O)O[C@@H](C(C)C)[C@H]1C (relative stereo)	–	–	153	119	–	143	–
C=C1C(=O)O[C@@H]2C3O[C@]3(C)CC/C=C(\C)CC[C@@H]12 (stereo not given in full)	78	92	6	12	132	3	–
C/C1=C\CC[C@@]2(C)O[C@@H]2[C@H]2OC(=O)C(CN(C)C)[C@@H]2CC1 (stereo not given in full) [DIMETHYLAMINOPARTHENOLIDE]	73	92	7	17	117	2	Non-toxic
C=C1C(=O)O[C@H](c2ccc3ccccc3c2)[C@H]1c1ccccc1 (relative stereo)	29	60	1	13	53	3	Non-toxic
C=C1C(=O)O[C@@H](c2ccc(OC)cc2)[C@H]1C (relative stereo)	109	128	13	32	130	9	–
C=C1C(=O)O[C@@H](C2CCCCC2)[C@H]1c1ccccc1 (relative stereo)	–	–	95	104	–	81	–
C/C=C1\C(=O)O[C@H](c2ccc(OC)cc2)[C@H]1C (relative stereo)	–	–	179	139	–	124	–
C=C1C(=O)O[C@H](c2ccc(OC)cc2)[C@H]1c1ccccc1 (relative stereo)	54	73	0	0	80	0	–
C=C1C(=O)O[C@@H](c2ccc3ccccc3c2)[C@H]1c1ccccc1 (relative stereo)	125	104	1	33	98	6	–
C=C1C(=O)O[C@@H](c2ccccc2)[C@H]1c1ccccc1 (relative stereo)	32	51	8	38	108	3	–
C=C1C(=O)O[C@@H](c2c(F)c(F)c(F)c(F)c2F)[C@H]1C (relative stereo)	120	98	89	70	86	53	–
